Assay results from ChEMBL document CHEMBL2375304, “Synthesis and anticancer activity of novel 2-pyridyl hexahyrocyclooctathieno[2,3-d]pyrimidine derivatives” (2013).

Columns and labels:
Format in all cases: functional
SN12C = test: Growth inhibition of human SN12C cells after 48 hrs by Sulforhodamine B assay
In short: (§1)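 Cells were preincubated 24 h at 37 °C, 5% CO2, and a time-zero plate was TCA-fixed. Five concentrations were made by serial dilution from a DMSO stock (400-fold the top concentration) and incubated 48 h. Adherent cells were fixed with 10% final TCA and suspension cells with 16%. Plates were stained with 0.4% SRB and read at 515 nm. GI50 is the concentration giving 50% reduction in net protein increase versus control.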

ACHN = test: Growth inhibition of human ACHN cells after 48 hrs by Sulforhodamine B assay
In short: (§2)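 Five-concentration SRB assay using 10-fold or ½-log serial dilutions from a DMSO stock. Exposure is 48 h at 37 °C in 5% CO2 after 24 h preincubation. TCA fixation is followed by SRB staining and a reading at 515 nm. Percentage growth is computed from time-zero, control and treated absorbances. GI50 is the concentration where [(Ti−Tz)/(C−Tz)]×100 = 50, read from the plot against log concentration.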

OVCAR-8 = test: Growth inhibition of human OVCAR8 cells after 48 hrs by Sulforhodamine B assay; settings: OVCAR-8, 48 h; in short: as §1
SK-MEL-2 = test: Growth inhibition of human SK-MEL-2 cells after 48 hrs by Sulforhodamine B assay; settings: SK-MEL-2, 48 h; in short: as §1
LOX IMVI [1] = test: Growth inhibition of human LOXIMVI cells after 48 hrs by Sulforhodamine B assay; in short: as §2
COLO 205 = test: Growth inhibition of human COLO205 cells after 48 hrs by Sulforhodamine B assay; settings: COLO 205, 48 h; in short: as §2
HOP-62 [2] = test: Growth inhibition of human HOP62 cells after 48 hrs by Sulforhodamine B assay; settings: HOP-62, 48 h; in short: as §2
RPMI-8226 = test: Growth inhibition of human RPMI8226 cells after 48 hrs by Sulforhodamine B assay; settings: RPMI-8226, 48 h; in short: as §1
MOLT-4 = test: Growth inhibition of human MOLT4 cells after 48 hrs by Sulforhodamine B assay; settings: MOLT-4, 48 h; in short: as §1
CCRF-CEM = test: Growth inhibition of human CCRF-CEM cells after 48 hrs by Sulforhodamine B assay; in short: as §2
M14 = test: Growth inhibition of human M14 cells at 10^-5 M after 48 hrs by Sulforhodamine B assay relative to control; settings: M14, 48 h, read-out: GI
In short: (§3)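 Single-dose screen at 10⁻⁵ M. Cells are preincubated 24 h at 37 °C in 5% CO2, then exposed to the compound, diluted from a DMSO stock into medium with gentamicin, for 48 h. Adherent cells are fixed with cold TCA (final 10%) and suspension cells with TCA (final 16%). Cells are stained with 0.4% SRB in 1% acetic acid and bound dye is read at 515 nm. Percent growth inhibition is taken against control wells and time-zero plates.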

LOX IMVI [3] = test: Growth inhibition of human LOXIMVI cells at 10^-5 M after 48 hrs by Sulforhodamine B assay relative to control; settings: read-out: GI; in short: as §3
HCT-116 = test: Growth inhibition of human HCT116 cells at 10^-5 M after 48 hrs by Sulforhodamine B assay relative to control; settings: HCT-116, 48 h, read-out: GI; in short: as §3
HOP-62 [4] = test: Growth inhibition of human HOP62 cells at 10^-5 M after 48 hrs by Sulforhodamine B assay relative to control; settings: HOP-62, 48 h, read-out: GI; in short: as §3
A549 = test: Growth inhibition of human A549/ATCC cells at 10^-5 M after 48 hrs by Sulforhodamine B assay relative to control; settings: A549, 48 h, read-out: GI; in short: as §3
K562 = test: Growth inhibition of human K562 cells at 10^-5 M after 48 hrs by Sulforhodamine B assay relative to control; settings: K562, 48 h, read-out: GI; in short: as §3
MDA-MB-468 = test: Growth inhibition of human MDA-MB-468 cells at 10^-5 M after 48 hrs by Sulforhodamine B assay relative to control; settings: MDA-MB-468, 48 h, read-out: GI
In short: (§4)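 Single-dose primary screen at 10⁻⁵ M across 49 lines. Cells were plated 24 h beforehand, with a TCA-fixed time-zero plate, then exposed 48 h at 37 °C, 5% CO2. Cells were fixed with cold TCA, stained with SRB and read at 515 nm. Percent growth was calculated against time-zero and untreated-control absorbances.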

BT-549 = test: Growth inhibition of human BT549 cells at 10^-5 M after 48 hrs by Sulforhodamine B assay relative to control; settings: BT-549, 48 h, read-out: GI; in short: as §3
Hs-578T = test: Growth inhibition of human Hs578T cells at 10^-5 M after 48 hrs by Sulforhodamine B assay relative to control; settings: read-out: GI; in short: as §3
MCF7 = test: Growth inhibition of human MCF7 cells at 10^-5 M after 48 hrs by Sulforhodamine B assay relative to control; settings: MCF7, 48 h, read-out: GI; in short: as §3
DU-145 = test: Growth inhibition of human DU145 cells at 10^-5 M after 48 hrs by Sulforhodamine B assay relative to control; settings: DU-145, 48 h, read-out: GI; in short: as §3
PC-3 = test: Growth inhibition of human PC3 cells at 10^-5 M after 48 hrs by Sulforhodamine B assay relative to control; settings: PC-3, 48 h, read-out: GI; in short: as §4
UO-31 = test: Growth inhibition of human UO31 cells at 10^-5 M after 48 hrs by Sulforhodamine B assay relative to control; settings: UO-31, 48 h, read-out: GI
In short: (§5)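 Single-dose stage: compound tested at 10⁻⁵ M in the 49-cell-line panel. Cells grew 24 h at 37 °C, 5% CO₂ before drug addition. Drug stock was in DMSO at 400-fold, diluted in medium with gentamicin. After 48 h exposure, adherent cells were fixed with cold TCA (10% final) and stained with 0.4% SRB in 1% acetic acid. Dye was solubilized in 10 mM Tris, read at 515 nm. Growth percentage was taken relative to untreated control and time-zero plates.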

CAKI-1 = test: Growth inhibition of human CAKI-1 cells at 10^-5 M after 48 hrs by Sulforhodamine B assay relative to control; settings: CAKI-1, 48 h, read-out: GI; in short: as §3
SK-OV-3 = test: Growth inhibition of human SKOV3 cells at 10^-5 M after 48 hrs by Sulforhodamine B assay relative to control; settings: SK-OV-3, 48 h, read-out: GI; in short: as §4
OVCAR-4 = test: Growth inhibition of human OVCAR4 cells at 10^-5 M after 48 hrs by Sulforhodamine B assay relative to control; settings: OVCAR-4, 48 h, read-out: GI; in short: as §4
IGROV-1 = test: Growth inhibition of human IGROV1 cells at 10^-5 M after 48 hrs by Sulforhodamine B assay relative to control; settings: IGROV-1, 48 h, read-out: GI; in short: as §3
UACC-62 = test: Growth inhibition of human UACC62 cells at 10^-5 M after 48 hrs by Sulforhodamine B assay relative to control; settings: UACC-62, 48 h, read-out: GI; in short: as §5
SK-MEL-28 = test: Growth inhibition of human SK-MEL-28 cells at 10^-5 M after 48 hrs by Sulforhodamine B assay relative to control; settings: SK-MEL-28, 48 h, read-out: GI; in short: as §4

Row | SMILES | GI50 (SN12C) [µM] | GI50 (ACHN) [µM] | GI50 (OVCAR-8) [µM] | GI50 (SK-MEL-2) [µM] | GI50 (LOX IMVI [1]) [µM] | GI50 (COLO 205) [µM] | GI50 (HOP-62 [2]) [µM] | GI50 (RPMI-8226) [µM] | GI50 (MOLT-4) [µM] | GI50 (CCRF-CEM) [µM] | inhibition of growth at 10 µM (M14) [%] | inhibition of growth at 10 µM (LOX IMVI [3]) [%] | inhibition of growth at 10 µM (HCT-116) [%] | inhibition of growth at 10 µM (HOP-62 [4]) [%] | inhibition of growth at 10 µM (A549) [%] | inhibition of growth at 10 µM (K562) [%] | inhibition of growth at 10 µM (MDA-MB-468) [%] | inhibition of growth at 10 µM (BT-549) [%] | inhibition of growth at 10 µM (Hs-578T) [%] | inhibition of growth at 10 µM (MCF7) [%] | also measured
1 | O=c1[nH]c(-c2ccncc2)nc2sc3c(c12)CCCCCC3 | > 100 | > 100 | > 100 | > 100 | > 100 | > 100 | > 100 | > 100 | > 100 | > 100 | – | – | – | – | – | – | – | – | – | – | –
2 | NNc1nc(-c2ccccn2)nc2sc3c(c12)CCCCCC3 | 6.31 | 4.9 | 4.37 | 14.5 | 6.17 | 5.13 | 8.51 | 3.24 | 3.63 | 4.47 | – | – | – | – | – | – | – | – | – | – | –
3 | O=c1[nH]c(-c2ccccn2)nc2sc3c(c12)CCCCCC3 | 6.31 | 5.25 | 4.37 | > 100 | 1.1 | 5.89 | 6.31 | 3.63 | 2.4 | 0.912 | – | – | – | – | – | – | – | – | – | – | –
4 | COc1ccc(N2CCN(c3nc(-c4ccccn4)nc4sc5c(c34)CCCCCC5)CC2)cc1 | 6.03 | 5.13 | 5.25 | 18.2 | 6.31 | 5.62 | 11.5 | 3.72 | 3.24 | 4.37 | – | – | – | – | – | – | – | – | – | – | –
5 | Clc1nc(-c2ccncc2)nc2sc3c(c12)CCCCCC3 | – | – | – | – | – | – | – | – | – | – | -7.52 | 5.4 | 2.69 | -9.05 | -3.56 | 13.6 | 39.6 | -2.76 | 6.64 | 3.18 | inhibition of growth at 10 µM (DU-145): 8.02%; inhibition of growth at 10 µM (PC-3): 0.63%; inhibition of growth at 10 µM (UO-31): 13.9%; inhibition of growth at 10 µM (CAKI-1): -4.99%; inhibition of growth at 10 µM (SK-OV-3): -7.46%; inhibition of growth at 10 µM (OVCAR-4): 14.8%; inhibition of growth at 10 µM (IGROV-1): 7.04%; inhibition of growth at 10 µM (UACC-62): 6.14%; inhibition of growth at 10 µM (SK-MEL-28): -4.12%
6 | CN1CCN(c2nc(-c3ccncc3)nc3sc4c(c23)CCCCCC4)CC1 | 5.62 | 7.94 | 12.3 | 14.5 | 8.32 | 4.9 | 6.46 | 8.32 | 3.8 | 8.13 | – | – | – | – | – | – | – | – | – | – | –
7 | c1ccc(N2CCN(c3nc(-c4ccncc4)nc4sc5c(c34)CCCCCC5)CC2)cc1 | – | – | – | – | – | – | – | – | – | – | -8.43 | 0 | -3.45 | -5.44 | -0.56 | 7.55 | 3.79 | -14.1 | -12.9 | 2.49 | inhibition of growth at 10 µM (DU-145): -4.95%; inhibition of growth at 10 µM (PC-3): 5.9%; inhibition of growth at 10 µM (UO-31): 16.1%; inhibition of growth at 10 µM (CAKI-1): 8.66%; inhibition of growth at 10 µM (SK-OV-3): 1.97%; inhibition of growth at 10 µM (OVCAR-4): 0.34%; inhibition of growth at 10 µM (IGROV-1): 0.86%; inhibition of growth at 10 µM (UACC-62): 5.59%; inhibition of growth at 10 µM (SK-MEL-28): -15%
8 | c1ccc(-c2nc(N3CCOCC3)c3c4c(sc3n2)CCCCCC4)nc1 | 5.01 | 4.47 | 5.13 | 7.94 | 5.25 | 9.33 | 9.55 | 2.14 | 3.8 | 3.55 | – | – | – | – | – | – | – | – | – | – | –
9 | NNc1nc(-c2ccncc2)nc2sc3c(c12)CCCCCC3 | – | – | – | – | – | – | – | – | – | – | -11.9 | 5.88 | 4.13 | 4.03 | -1.81 | 24.7 | 20.1 | 1.1 | -13.7 | 5.87 | inhibition of growth at 10 µM (DU-145): -30.4%; inhibition of growth at 10 µM (PC-3): 7.42%; inhibition of growth at 10 µM (UO-31): 20.4%; inhibition of growth at 10 µM (CAKI-1): 7.27%; inhibition of growth at 10 µM (SK-OV-3): 9.44%; inhibition of growth at 10 µM (OVCAR-4): 18.7%; inhibition of growth at 10 µM (IGROV-1): -16.5%; inhibition of growth at 10 µM (UACC-62): 10.8%; inhibition of growth at 10 µM (SK-MEL-28): 4.94%
